Gli-Sufu block – blocks Gli-Sufu signaling in a luciferase reporter; Sufu-KO-LIGHT fibroblasts, Gli luciferase reporter luminescence; inhibition, % at 5 µM; 340,000 tested, 0.74% active; AID 588413;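 active means inhibition above about 55%, limit read from the data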
Jurkat NFkB inh – lowers PMA/ionomycin-induced NF-kB signal in Jurkat cells | inhibition, % at 4 µM | 330,000 tested, 0.53% active | AID 435003 | PMA/ionomycin-induced NF-kB luciferase reporter, luminescence; in the data active means inhibition above about 50%
NR2E3 ag-1 – activates human NR2E3 receptor. Q9Y5X4. CHO-S Gal4-NCOR/VP16-NR2E3 two-hybrid, luciferase. inhibition of corepressor binding, % at 3.98 µM. 360,000 tested, 0.35% active;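 active means inhibition above the mean of all tested compounds plus 3 SD, cut at about 70% in these data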;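 further: higher means lower luciferase signal from less NR2E3 corepressor binding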
697 NFkB inh – lowers PMA/ionomycin-induced NF-kB signal in 697 B cells. 330,000 tested, 0.33% active. 697 B-cell NF-kB luciferase reporter, 16 h. inhibition, % at 4 µM. AID 435022; in the data active means inhibition above about 35%
NR2E3 ag-2 – agonists of human nuclear receptor NR2E3. GST-NR2E3/biotin-RetCOR TR-FRET, 1536-well. inhibition of corepressor binding, % at 4.78 µM. 320,000 tested, 0.12% active. AID 2300;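 active means percent inhibition above the cutoff of mean plus 3 SD of all tested compounds, set per screening campaign, cut at about 20% in these data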
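Format: 1536-well format; test system: GST-NR2E3 and biotin-RetCOR proteins; read-out basis: percent inhibition of TR-FRET ratio; timing: 5 h incubation at 4 °C; detection: time-resolved FRET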
GalR3 antag – blocks the human galanin receptor 3 | inhibition, % at 3 µM | O60755 | 360,000 tested, 0.44% active | HEK293 GalR3-CNG cAMP membrane potential fluorescence; galR3 body fused to GalR1 C-terminus;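 active means inhibition above the screen-wide average plus 3 SD, cut at about 13% in these data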;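 further: forskolin and galanin both at EC90 stimulate the cells; cAMP rise reported by CNG channel membrane potential dye signal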
Target sequence (O60755 1-299 limits assumed): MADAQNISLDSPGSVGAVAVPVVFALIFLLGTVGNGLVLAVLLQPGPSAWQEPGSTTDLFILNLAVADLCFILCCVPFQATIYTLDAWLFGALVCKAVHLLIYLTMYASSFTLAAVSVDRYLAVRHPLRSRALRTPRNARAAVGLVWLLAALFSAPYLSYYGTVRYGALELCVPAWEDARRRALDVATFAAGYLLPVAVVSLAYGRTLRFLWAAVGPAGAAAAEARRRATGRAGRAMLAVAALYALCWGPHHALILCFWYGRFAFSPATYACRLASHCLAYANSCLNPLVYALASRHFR
697 NFkB conf – inhibitors of the PMA/ionomycin-induced NF-kB reporter in 697 B cells, retest; 697 B-cell NF-kB luciferase, 16 h; inhibition, % at 4 µM; shares compounds with 697 NFkB inh; 2,000 tested, 35% active; AID 449746; in the data active means inhibition mostly above about 28%, no sharp cut-off; inactive means mostly below about 22%
A number is an active result; – = inactive; · = not tested or not shown. An excerpt weighted towards active compounds, which were near 1.8% of everything screened.

SMILES	Gli-Sufu block	Jurkat NFkB inh	NR2E3 ag-1	697 NFkB inh	NR2E3 ag-2	GalR3 antag	697 NFkB conf
COc1cc2c(cc1NC(=O)c1ccc(C(C)(C)C)cc1)CCCC2	–	–	–	–	–	–	–
Clc1ccccc1CSc1cnnc2ccccc12	–	·	–	·	·	–	·
CCCCCCCCN1C(=O)[C@@H](CC(=O)N2CCCCC2)C[C@@]2(C(=O)OC)C1=C[C@H](C(C)(C)C)O[C@@H]2C	·	·	·	·	·	–	·
COC(=O)C1=C(C)N(Cc2cccc(C(F)(F)F)c2)C(=NCc2ccc3c(c2)OCO3)NC1c1ccc(F)cc1 (configuration not stated)	·	·	·	·	·	–	·
Cc1ccc(C(=O)N/C(=C/c2ccco2)C(=O)NC2CCS(=O)(=O)C2)cc1 (configuration not stated)	–	–	–	–	–	–	·
C=CC[C@]12C[C@@]3(O[C@H](C4CCCCC4)N=C3C[C@H](c3ccc(OC)cc3)[C@H]1C)N(Cc1ccncc1)C2=O	·	·	·	·	·	–	·
CNC(=O)Nc1ccc(C2SCCS2)cc1	–	–	–	–	–	–	·
COc1ccc(OC)c(CN(CC(C)C)S(=O)(=O)c2ccccc2Br)c1	·	·	·	·	·	–	·
CCCCCCn1c(-c2ccco2)nc2oc3cc(OC)ccc3c(=O)c2c1=O	–	–	–	42	–	–	35
O=C1C(c2cc(=O)c3ccccc3[nH]2)=C(O)c2ccccc21	–	–	–	–	–	–	·
Nc1nc(Cl)nc2c1ncn2C1OC(CO)C(O)C1O (configuration not stated)	·	·	–	·	·	–	·
Cc1cc(NC(=O)c2ccccc2)nc2c1c(=O)oc1ccccc12	–	–	–	35	–	–	–
COc1cc2ccccc2cc1C(=O)NC1CCCC1	–	–	–	–	·	–	·
Cc1nc(NC2=NCN(Cc3cccnc3)CN2)nc2ccccc12	–	·	–	·	·	–	·
COc1cccc(/C=N/NC(=O)c2ccc(N3CCCC3=O)cc2)c1	–	–	–	–	–	–	–
COc1cc(/C=N/NC(=O)c2ccc(-n3cccc3)cc2)ccc1O	–	–	–	43	–	–	–
COc1ccc(C2C(C(=O)Nc3cccc(OC)c3)c3ccccc3C(=O)N2C)cc1 (configuration not stated)	–	–	–	–	–	–	·
Cc1ccc(C2NC(=O)c3n[nH]c(C(C)C)c32)cc1 (configuration not stated)	·	·	·	·	·	–	·
C[C@H]1C=CC(=O)O[C@H]1c1ccccc1	–	–	–	46	–	–	–
COc1cc(OC)cc(-c2cc3cc4c(cc3cn2)OCO4)c1	–	–	–	–	·	·	·
O=C1/C(=C/c2ccccc2[N+](=O)[O-])COc2ccccc21	–	–	–	–	–	–	·
Cc1ccc(C(=O)N2CCCC(c3ccc(Cl)cc3)=N2)cc1	–	–	–	42	–	–	39
O=C(NC(=O)N1CCN(C(c2ccccc2)c2ccccc2)CC1)c1ccccc1	–	–	–	36	–	–	–
Nc1ccn([C@@H]2O[C@H](C(=O)N[C@H](Cc3ccccc3)C(=O)N3CCN(C(=O)N4CCOCC4)CC3)[C@@H](O)[C@H]2O)c(=O)n1	·	·	·	·	·	–	·
COc1cc2c(cc1NC(=O)CSCC(=O)O)oc1ccccc12	–	–	–	36	–	–	–
SMILES	Gli-Sufu block	Jurkat NFkB inh	NR2E3 ag-1	697 NFkB inh	NR2E3 ag-2	GalR3 antag	697 NFkB conf
OCC1SC(O)C(O)C(O)C1O (configuration not stated)	·	·	·	·	·	–	·
O=C(CNC(=O)c1cccc(OC(F)F)c1)OCC(=O)c1ccccc1	–	–	–	35	–	–	–
COc1ccc(C(=O)c2sc3nc(-c4ccccc4)ccc3c2N)cc1	–	–	–	–	–	·	·
Cn1cc(-c2cc(C(=O)O)on2)cn1	–	–	–	–	–	–	·
COC(=O)c1cn[nH]c1NC(=S)Nc1ccccc1C	–	–	–	–	–	–	·
O=C(N/N=C/C(Br)=C\c1ccccc1)c1n[nH]c2c1CCC2	–	–	–	–	–	–	–
CCC(C)[C@H](N)c1nnc(SCC(=O)c2ccc(Cl)cc2)o1 (some centres not stated)	–	–	–	44	–	–	32
COCCn1c(C)cc(C(=O)COC(=O)c2n[nH]c3ccccc23)c1C	–	–	–	–	–	–	–
CC(C)C[C@H]1COc2c(Cl)cccc2S(=O)(=O)N1	·	·	·	·	·	–	·
Cc1cc2c(c(=O)o1)[C@@]1(C(=O)N(c3ccccc3)c3ccccc31)C1=C(CCCC1=O)O2	·	·	·	·	·	–	·

High-throughput results (PubChem BioAssay)
